Data set [1] is described as follows: Cytotoxicity against HFF assessed as inhibition of cell viability after 3 days by MTT assay. Format: cell-based. The settings on record: human, HFF cells. In outline:
(§1)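 Uninfected HFFs exposed to a concentration range at 37 °C for 3 days. MTT (5 mg/mL stock in PBS) added for 3 h at 37 °C. Formazan dissolved in DMSO and absorbance read. Triplicates in three independent experiments, mean ± SD. CC50 from dose-response curves.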

Data set [2] is described as follows: Selectivity index, ratio of CC50 for HFF to EC50 for Human cytomegalovirus Towne infected in human foreskin fibroblasts. In outline: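 SI calculated as CC50/EC50. CC50 from MTT assay in uninfected HFFs. EC50 from pp28-luciferase HCMV Towne inhibition in infected HFFs.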
Data set [3] can be described thus: Cytotoxicity against HFF assessed as inhibition of cell viability after 3 days by trypan blue exclusion assay. Type of data set: cell-based. Conditions: human, HFF cells.
Data set [4] concerns Human betaherpesvirus 5. As to the kind of experiment: Antiviral activity against Human cytomegalovirus Towne infected in HFF assessed as inhibition of viral replication by measuring pp28 expression at 72 hrs post-infection by luciferase assay. Type of data set: functional, organism-based. Conditions: Human betaherpesvirus 5, Towne. In outline: (§2)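 HFFs infected with pp28-luciferase reporter HCMV at MOI 1 pfu/cell and treated across a concentration range. Luciferase activity read in cell lysates at 72 hpi. Triplicates in three independent experiments, mean ± SD. EC50 taken from dose-response curves.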

For data set [5], the system named is HFF. Briefly: Cell cycle arrest in HFF infected with HCMV assessed as accumulation at G0/1 phase after 24 hrs by propidium iodide staining based flow cytometry. Format: ADME. The settings on record: human. In outline: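 HFFs serum-starved for 48 h, released, infected with Towne HCMV and treated with compound for 24 h. Cells trypsinized, permeabilized at −20 °C for 12 h, stained with propidium iodide and analysed by flow cytometry. Controls: serum-containing medium and GCV.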

The test system of data set [6] is HFF. Briefly: Effect on mimosine-induced cell cycle arrest in HFF infected with HCMV assessed as accumulation at G0/1 phase treated for 1 day after incubation with mid-G1 inhibitor mimosine for 48 hrs by propidium iodide staining based flow cytometry. Type of data set: ADME. Conditions: human, 24 h. A digest of the protocol:
(§3)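 HFFs pretreated 48 h with mimosine or lovastatin, washed and released, then HCMV-infected and treated 24 h (1 day) with compound. Trypsinized, permeabilized at −20 °C for 12 h, stained with propidium iodide and analysed by flow cytometry.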

Data set [7] has as its system HFF. As to the kind of experiment: Effect on lovastatin-induced cell cycle arrest in HFF infected with HCMV assessed as accumulation at G0/1 phase treated for 24 hrs after incubation with early G1 inhibitor lovastatin for 48 hrs by propidium iodide staining based flow cytometry. Conditions: human. Format: ADME. In outline:
as §3

Data set [8] concerns Human betaherpesvirus 5. Briefly: Antiviral activity against Human cytomegalovirus TB40 infected in HFF assessed as inhibition of viral replication at 50 nM after 3 days by GFP-based fluorescence analysis. Format: functional, organism-based. In outline: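 Human foreskin fibroblasts (HFFs) infected with HCMV-TB40 (GFP-expressing) at MOI 1 pfu/cell, then treated with compound for 3 days. Read-out: GFP fluorescence, with a bright-field image for comparison.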

In data set [9] the test system is Human betaherpesvirus 5. As to the kind of experiment: Antiviral activity against Human cytomegalovirus Towne infected in HFF assessed as decrease in virus DNA yield at 50 nM measured 96 hrs post-infection by real-time PCR analysis. Format: functional, organism-based. In outline:
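HFFs infected with HCMV Towne at MOI 1 pfu/cell and treated for 4 days. Supernatants collected and viral DNA yield quantified by real-time PCR. Triplicate determinations in three independent experiments, reported as mean ± SD.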

A short description of data set [10]: Cytotoxicity against HFF assessed as inhibition of cell proliferation at 0.1 uM after 3 days by MTT assay. Type of data set: cell-based. Conditions: human, HFF cells. A digest of the protocol: as §1
In data set [11] the test system is Human betaherpesvirus 5. As to the kind of experiment: Antiviral activity against Human cytomegalovirus Towne infected in HFF assessed as plaque reduction at 50 nM measured 8 days post-infection. Type of data set: functional, organism-based. In outline: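 Plaque reduction assay with HCMV Towne in HFFs, read at 8 days postinfection. Triplicate determinations in three independent experiments, mean ± SD.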

The test system of data set [12] is Human betaherpesvirus 5. Briefly: Antiviral activity against Human cytomegalovirus Towne infected in HFF assessed as inhibition of viral replication by measuring pp28 expression at 50 nM at 72 hrs post-infection by luciferase assay. Format: functional, organism-based. In outline: as §2

Calls of active or inactive are those of the source. No cut-off for these calls is given here.

`C[C@@H]1O[C@@H](O[C@@H]2[C@@H](O)[C@@H](O)[C@H](O[C@@H]3[C@@H](O)[C@@H](O)[C@H](O[C@H]4CC[C@@]5(C)[C@H](CC[C@@H]6[C@@H]5CC[C@]5(C)[C@@H](C7=CC(=O)OC7)CC[C@]65O)C4)O[C@H]3C)O[C@H]2C)[C@H](O)[C@H](O)[C@H]1O`: the cytotoxic concentration (CC50) at 72 h is 7000 nM in [1] and 11000 nM in data set [3]. Moreover, the “Ratio CC50/EC50” value in data set [2] worked out at 30. Moreover, the EC50 in the data set with Human betaherpesvirus 5 [4] came out at 232 nM.
Turning to `C[C@@H]1O[C@@H](O[C@@H]2CC[C@H](O[C@H]3CC[C@@]4(C)[C@H](CC[C@@H]5[C@@H]4CC[C@]4(C)[C@@H](C6=CC(=O)OC6)CC[C@]54O)C3)O[C@H]2C)CC[C@H]1O`, the values for the CC50 at 72 h in [1] and in [3] were 1100 nM and 7000 nM, respectively. Further, the “Ratio CC50/EC50” value in data set [2] amounted to 76. For the same compound, the EC50 in the data set with Human betaherpesvirus 5 [4] came out at 14.8 nM.
In the case of `C[C@@H]1O[C@@H](O[C@H]2C[C@@H](O)[C@]3(CO)[C@H]4[C@H](O)C[C@]5(C)[C@@H](C6=CC(=O)OC6)CC[C@]5(O)[C@@H]4CC[C@]3(O)C2)[C@H](O)[C@H](O)[C@H]1O` [OUABAIN], the Activity entry in the data set with HFF [5] is listed as “Active”; in the data set on HFF [6], “Not Active”; in the data set on HFF [7], “Not Active”.
With `C[C@@H]1O[C@@H](O[C@@H]2[C@@H](O)[C@@H](O)[C@H](O[C@H]3CC[C@@]4(C)[C@H](CC[C@@H]5[C@@H]4CC[C@]4(C)[C@@H](C6=CC(=O)OC6)CC[C@]54O)C3)O[C@H]2C)[C@H](O)[C@H](O)[C@H]1O`, the CC50 at 72 h in data set [1] is 1500 nM; in [3], 6000 nM. The “Ratio CC50/EC50” value in [2] stood at 41. Besides, the 50% effective concentration (EC50) in the data set on Human betaherpesvirus 5 [4] came to 36.7 nM.
For the compound `C[C@@H]1O[C@@H](O[C@H]2CC[C@@]3(C)[C@H](CC[C@@H]4[C@@H]3CC[C@]3(C)[C@@H](C5=CC(=O)OC5)CC[C@]43O)C2)[C@H](O)[C@H](O)[C@H]1O`, the CC50 at 72 h in data set [1] worked out at 700 nM; in [3], 2000 nM. Further, in [2], the “Ratio CC50/EC50” value stood at 139. Besides, in the data set with Human betaherpesvirus 5 [4], the EC50 came out at 4.8 nM.
The like results for `C[C@]12CC[C@H](O[C@@H]3O[C@@H](CO)[C@H](O)[C@@H](O)[C@H]3O)C[C@H]1CC[C@@H]1[C@@H]2CC[C@]2(C)[C@@H](C3=CC(=O)OC3)CC[C@]12O` were, in that order, 900 nM, 1900 nM, 127 and 7.3 nM.
For `C[C@H]1O[C@@H](O[C@H]2[C@@H](O)C[C@H](O[C@H]3[C@@H](O)C[C@H](O[C@H]4CC[C@@]5(C)[C@H](CC[C@@H]6[C@@H]5CC[C@]5(C)[C@@H](C7=CC(=O)OC7)CC[C@]65O)C4)O[C@@H]3C)O[C@@H]2C)C[C@H](O)[C@@H]1O` [DIGITOXIN], the CC50 at 72 h in data set [1] was 2800 nM; in data set [3], 6000 nM. Moreover, the inhibition entry in the data set with Human betaherpesvirus 5 [8], in the data set on Human betaherpesvirus 5 [9], with Human betaherpesvirus 5 [11] and in the data set on Human betaherpesvirus 5 [12] was “Active” each time. Besides, the “Ratio CC50/EC50” value in data set [2] turned out to be 120. The results for the Activity result in the data set on HFF [5], in the data set with HFF [6] and in the data set on HFF [7] were “Active”, “Not Active” and “Not Active”, respectively. Besides, the EC50 with Human betaherpesvirus 5 [4] came to 23.3 nM. In addition, the inhibition at 72 h, 0.1 µM in data set [10] was found to be 50%.
As for `C[C@@H]1O[C@@H](O[C@@H]2CC[C@H](O[C@@H]3CC[C@H](O[C@H]4CC[C@@]5(C)[C@H](CC[C@@H]6[C@@H]5CC[C@]5(C)[C@@H](C7=CC(=O)OC7)CC[C@]65O)C4)O[C@H]3C)O[C@H]2C)CC[C@H]1O`, the 50% cytotoxic concentration (CC50) at 72 h was 2400 nM in [1] and 9000 nM in data set [3]. For the same compound, the “Ratio CC50/EC50” value in [2] is recorded as 21. Moreover, in the data set with Human betaherpesvirus 5 [4], the EC50 turned out to be 113 nM.
Regarding `C[C@H]1O[C@H](O[C@H]2CC[C@@]3(C)[C@H](CC[C@@H]4[C@@H]3CC[C@]3(C)[C@@H](C5=CC(=O)OC5)CC[C@]43O)C2)CC[C@@H]1O`, the values for the CC50 at 72 h in data set [1] and in data set [3] were 1100 nM and 4000 nM, respectively. Moreover, the “Ratio CC50/EC50” value in data set [2] was 29. Further, the EC50 with Human betaherpesvirus 5 [4] turned out to be 37.5 nM.
Consider `C[C@@H]1O[C@@H](O[C@H]2CC[C@@]3(C)[C@H](CC[C@@H]4[C@@H]3CC[C@]3(C)[C@@H](C5=CC(=O)OC5)CC[C@]43O)C2)CC[C@H]1O` [RAMNODIGIN], for which the CC50 at 72 h in data set [1] is 700 nM; in [3], 4000 nM. Besides, the “Ratio CC50/EC50” value in [2] worked out at 174. Further, in the data set with Human betaherpesvirus 5 [4], the EC50 came out at 3.8 nM. Besides, the inhibition at 72 h, 0.1 µM in data set [10] was 50%.
As for `C[C@H]1O[C@H](O[C@H]2CC[C@@]3(C)[C@H](CC[C@@H]4[C@@H]3CC[C@]3(C)[C@@H](C5=CC(=O)OC5)CC[C@]43O)C2)[C@@H](O)[C@@H](O)[C@@H]1O`, the CC50 at 72 h in [1] was determined as 2300 nM; in data set [3], 3700 nM. Also, the “Ratio CC50/EC50” value in data set [2] came to 86. Moreover, the EC50 with Human betaherpesvirus 5 [4] stood at 26.6 nM.
The like results for `C[C@H]1O[C@H](O[C@H]2CC[C@@]3(C)[C@H](CC[C@@H]4[C@@H]3CC[C@]3(C)[C@@H](C5=CC(=O)OC5)CC[C@]43O)C2)CC[C@@H]1O[C@@H]1CC[C@H](O)[C@@H](C)O1` were, in that order, 12100 nM, 1000 nM, 15 and 790 nM.
As for `C[C@H]1O[C@H](O[C@H]2CC[C@@]3(C)[C@H](CC[C@@H]4[C@@H]3CC[C@]3(C)[C@@H](C5=CC(=O)OC5)CC[C@]43O)C2)CC[C@@H]1O[C@@H]1CC[C@H](O[C@@H]2CC[C@H](O)[C@@H](C)O2)[C@@H](C)O1`, the half-maximal cytotoxic concentration (CC50) at 72 h in [1] was found to be 15000 nM; in data set [3], 19000 nM. In data set [2], the “Ratio CC50/EC50” value is recorded as 7. Further, in the data set on Human betaherpesvirus 5 [4], the 50% effective concentration (EC50) was found to be 2080 nM.
On to `C[C@H]1O[C@H](O[C@H]2[C@H](O)[C@H](O)[C@@H](O[C@H]3[C@H](O)[C@H](O)[C@@H](O[C@H]4CC[C@@]5(C)[C@H](CC[C@@H]6[C@@H]5CC[C@]5(C)[C@@H](C7=CC(=O)OC7)CC[C@]65O)C4)O[C@@H]3C)O[C@@H]2C)[C@@H](O)[C@@H](O)[C@@H]1O`, for which the CC50 at 72 h was 10000 nM in [1] and 16000 nM in [3]. Besides, the “Ratio CC50/EC50” value in [2] stood at 31. Further, the EC50 in the data set on Human betaherpesvirus 5 [4] worked out at 320 nM.
Regarding `C[C@H]1O[C@H](O[C@H]2[C@H](O)[C@H](O)[C@@H](O[C@H]3CC[C@@]4(C)[C@H](CC[C@@H]5[C@@H]4CC[C@]4(C)[C@@H](C6=CC(=O)OC6)CC[C@]54O)C3)O[C@@H]2C)[C@@H](O)[C@@H](O)[C@@H]1O`, the CC50 at 72 h in data set [1] worked out at 6700 nM; in data set [3] it was 10000 nM. Moreover, the “Ratio CC50/EC50” value in [2] was determined as 32. In addition, in the data set on Human betaherpesvirus 5 [4], the EC50 amounted to 209 nM.
